Assay results: ChEMBL document CHEMBL4043311, “Developing Equipotent Teixobactin Analogues against Drug-Resistant Bacteria and Discovering a Hydrophobic Interaction between Lipid II and Teixobactin” (J Med Chem, 2018)
Converted amounts (≈) assume the structure as drawn. The source made the active and inactive calls. No cut-off for these calls is given here.

Columns and labels:
[1] = Binding affinity to undecaprenyl-phosphate at 1 to 4 nmol after 30 mins by TLC method
How it was run: (§1)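 Lipid II or C55-P (1 nmol) incubated with 1, 2, 3 or 4 nmol compound in 50 mM Tris/HCl pH 7.5, 30 min at rt. Extracted twice with pyridinium acetate (6 M, pH 4.2)/butanol (1:2), then washed with butanol-saturated water. Organic phase run on silica TLC in chloroform/methanol/water/ammonia (88:48:10:1) and stained with phosphomolybdic acid; loss of lipid band scored. Done twice.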

[2] = system: Streptococcus pneumoniae; assay: Antibacterial activity against Streptococcus pneumoniae D39 after 20 hrs by broth microdilution method; format: functional; conditions: D39, 20 h
How it was run: (§2)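 CLSI broth microdilution in cation-adjusted Mueller-Hinton broth with 3% lysed horse blood for streptococci and 0.002% polysorbate 80. Compounds taken from 10 mg/mL DMSO stocks and diluted in broth. Inoculum about 5×10^5 cells/mL. After 20 h at 37 °C, MIC read as lowest concentration with no visible growth. Done three times.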

[3] = system: Enterococcus faecalis; assay: Antibacterial activity against […] Enterococcus faecalis ATCC 29212 after 20 hrs by broth microdilution method; format: functional; conditions: ATCC 29212, 20 h
How it was run: (§3)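 Broth microdilution per CLSI in cation-adjusted Mueller-Hinton broth with 0.002% polysorbate 80. Analogues were made up as 10 mg/mL DMSO stocks, then diluted in MHB. Inoculum approx. 5×10^5 cells/mL. Incubated 20 h at 37°C; MIC taken as the lowest concentration with no visible growth. Run three times.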

[4] = system: Streptococcus pneumoniae; assay: Antibacterial activity against Streptococcus pneumoniae D39 infected in C57BL/6J mouse at 5 x 10^4 cfu/mouse assessed as reduction of bacterial burden in blood at 1 to 5 mg/kg, iv administered 1 hr post infection measured after 12 to 22 hrs relative to control; format: functional
How it was run: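 Female C57BL/6J mice, 6-8 weeks, 4 per group, given 0.2 mL S. pneumoniae D39 i.p. (5×10^4 c.f.u. per mouse). At 1 h post-infection a single i.v. dose of 5 or 1 mg/kg was given in PBS:Cremophor-EL:DMSO (94:5:1). Vehicle and vancomycin 5 mg/kg groups were included. Blood c.f.u. counted at 12, 18 and 22 h.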

[5] = system: Staphylococcus aureus; assay: Antibacterial activity against methicillin-resistant Staphylococcus aureus BAA-1695 after 20 hrs by broth microdilution method; format: functional; conditions: BAA-1695, 20 h; how it was run: as §3
[6] = system: Staphylococcus aureus; assay: Antibacterial activity against Staphylococcus aureus ATCC 29213 at lipid 2/test compound molar ratio 2 preincubated with lipid 2 for 30 mins followed by bacterial inoculation measured after overnight incubation; format: functional
How it was run: (§4)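 Test agent at 4x or 8x its broth MIC mixed with lipid II or C55-P (2x or 0.5x molar excess over compound) in MHII broth with 0.05% tween-80, 30 min at rt; exponential S. aureus ATCC 29213 then added to final OD600 0.001. Overnight at 37 °C; growth judged by eye and plate-reader absorbance. Run two or three times.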

[7] = system: Streptococcus pyogenes; assay: Antibacterial activity against Streptococcus pyogenes ATCC 19615 after 20 hrs by broth microdilution method; format: functional; conditions: ATCC 19615, 20 h; how it was run: as §2
[8] = system: Staphylococcus aureus; assay: Antibacterial activity against methicillin-sensitive Staphylococcus aureus TH 4806 after 20 hrs by broth microdilution method; format: functional; conditions: TH 4806, 20 h; how it was run: as §3
[9] = system: Staphylococcus aureus; assay: Antibacterial activity against Staphylococcus aureus ATCC 29213 at undecaprenyl-phosphate/test compound molar ratio 0.5 to 2 preincubated with undecaprenyl-phosphate for 30 mins followed by bacterial inoculation measured after overnight incubation; format: functional; how it was run: as §4
[10] = Binding affinity to lipid 2 at 4 nmol after 30 mins by TLC method; how it was run: as §1
[11] = Binding affinity to Bacillus subtilis UDP-MurNAc-L-Ala-gamma-DGlu-meso-Dap-D-Ala-D-Ala by ITC method
How it was run: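 Park's nucleotide was isolated from Bacillus subtilis. ITC run at 25 °C in DMSO:H2O (85:15). The lipid II analogue (0.375 mM) was titrated into 0.025 mM test compound.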

[12] = system: Streptococcus pneumoniae; assay: Antibacterial activity against Streptococcus pneumoniae D39 infected in C57BL/6J mouse at 1 x 10^4 cfu/mouse assessed as mouse survival rate at 1 to 5 mg/kg, iv administered 1 hr post infection measured after 48 hrs relative to control; format: functional
How it was run: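 C57BL/6J female mice, 6-8 weeks, infected i.p. with 0.2 mL S. pneumoniae D39 suspension (1×10^4 c.f.u. per mouse), an inoculum giving at least 90% mortality within 48 h; 6 per group. Single i.v. dose 1 h post-infection at 5, 2 or 1 mg per kg in PBS:Cremophor-EL:DMSO (94:5:1); vehicle and vancomycin (5 mg per kg) controls. Survival scored at 48 h; log-rank test.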

[13] = system: Staphylococcus aureus; assay: Antibacterial activity against Staphylococcus aureus ATCC 29213 at lipid 2/test compound molar ratio 0.5 preincubated with lipid 2 for 30 mins followed by bacterial inoculation measured after overnight incubation; format: functional; how it was run: as §4
[14] = Binding affinity to lipid 2 at 1 to 4 nmol after 30 mins by TLC method; how it was run: as §1

Compound	Activity [1]	MIC [2]	MIC [3]	Activity [4]	MIC [5]	Activity [6]	MIC [7]	MIC [8]	Activity [9]	Activity [10]	Kd [11]	Survival [12]	Activity [13]	Activity [14]
CC[C@@H](C)[C@@H](NC(=O)[C@@H](CCC(N)=O)NC(=O)[C@H](CO)NC(=O)[C@@H](NC(=O)[C@H](N)Cc1ccc(-c2ccccc2)cc1)[C@@H](C)CC)C(=O)N[C@H](C(=O)N[C@@H](CO)C(=O)N[C@H]1C(=O)N[C@@H](C)C(=O)N[C@@H](CCCCN)C(=O)N[C@@H]([C@@H](C)CC)C(=O)O[C@H]1C)[C@@H](C)CC	inactive	< 0.032 µg/mL	0.5 µg/mL (≈ 0.391 µM)	6 deltalog10CFU/ml	0.5 µg/mL (≈ 0.391 µM)	inactive	< 0.25 µg/mL	0.5 µg/mL (≈ 0.391 µM)	Active	inactive	23 µM	100%	Active	–
CC[C@@H](C)[C@@H](NC(=O)[C@@H](CCC(N)=O)NC(=O)[C@H](CO)NC(=O)[C@@H](NC(=O)[C@H](N)Cc1ccc(-c2ccccc2)cc1)[C@@H](C)CC)C(=O)N[C@H](C(=O)N[C@@H](CO)C(=O)N[C@H]1C(=O)N[C@@H](C)C(=O)N[C@@H](CCCCN)C(=O)N[C@@H]([C@@H](C)CC)C(=O)N[C@H]1C)[C@@H](C)CC	inactive	< 0.032 µg/mL	0.5 µg/mL (≈ 0.391 µM)	–	0.25 µg/mL (≈ 0.196 µM)	inactive	< 0.25 µg/mL	0.25 µg/mL (≈ 0.196 µM)	Active	–	–	–	Active	Active
